NPY1 pot ag = potentiators or agonists of human neuropeptide Y receptor Y1 | NPY-Y1 expressing cells, potentiator/agonist activation | 0.37% of 220,000 active | activation, % at 3.6 µM | AID 1304 | P25929; in the data active means activation above about 33%, passing the limit was not always enough;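 further: cells stimulated with NPY at EC10 then isoproterenol at EC100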
Target sequence (P25929 whole entry, looked up): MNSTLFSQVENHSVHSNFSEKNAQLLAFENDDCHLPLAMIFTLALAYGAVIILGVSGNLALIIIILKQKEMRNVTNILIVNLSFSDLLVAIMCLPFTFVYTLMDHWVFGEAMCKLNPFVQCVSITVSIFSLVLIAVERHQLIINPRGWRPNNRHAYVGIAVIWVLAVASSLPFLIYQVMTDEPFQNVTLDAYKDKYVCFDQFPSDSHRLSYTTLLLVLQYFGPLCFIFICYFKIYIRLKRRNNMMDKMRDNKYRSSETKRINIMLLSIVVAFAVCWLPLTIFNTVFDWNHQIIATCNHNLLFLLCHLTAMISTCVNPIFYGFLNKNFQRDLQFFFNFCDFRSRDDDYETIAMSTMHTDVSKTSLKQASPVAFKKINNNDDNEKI
NPY2 pot ag = potentiates or activates human NPY-Y2 receptor | P49146 | cells expressing NPY-Y2, potentiator/agonist read-out | activation, % at 3.6 µM | 0.45% of 220,000 active; in the data active means activation above about 27%;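 further: cells stimulated with NPY near EC25 plus isoproterenol at EC100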
b-catenin transl = alters nuclear translocation of beta-catenin in HeLa cells; nuclear translocation activity, % at 5 µM; 0.3% of 190,000 active; immunofluorescence imaging; AID 1665;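 active means nuclear translocation activity above 50% at 5 µM, with a well cell count of 50 or more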;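 further: per-cell ratio of nuclear to cytoplasmic median beta-catenin stain intensity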
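Assay system: human HeLa cells, native beta-catenin; doses: 5 µM primary, 0.02–20 µM confirmation; incubation: compound treatment 24 h, 37°C, 5% CO2; technique: fluorescence imaging of beta-catenin antibody stain plus DAPI; measure: % activation, nuclear-to-cytoplasmic median beta-catenin signal ratio per cell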
NPY-Y2 antag = blocks the human neuropeptide Y Y2 receptor; inhibition, % at 2.7 µM; 0.99% of 140,000 active; P49146; NPY-Y2 expressing cells, antagonist mode; AID 793; in the data active means inhibition above about 17%
NPY-Y1 antag = antagonists of human neuropeptide Y receptor Y1; HEK293-CNG Y1 cells, membrane potential fluorescence; NPY at EC95, then isoproterenol; inhibition, % at 3.6 µM; 1% of 200,000 active; AID 1040;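 active means inhibition above the campaign mean inhibition of all tested compounds plus 3 SD, cut at about 20% in these data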
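Material: HEK293 cells with Y1 receptor plus CNG channel; times: compound incubation 1 h at room temperature, readout 45 min post-stimulation; signal: fluorescence, membrane potential probe; read-out basis: fluorescence ratio normalized to % inhibition between controls; benchmarks: full-block control isoproterenol-only wells, zero-block control NPY plus isoproterenol wells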
MT stabilize HCS = microtubule stabilization, imaging screen | HeLa tubulin immunostaining HCS, 24 h; share of cells brighter than vehicle mean+2SD | % tubulin-high responders, % at 10 µM | 0.83% of 200,000 active | AID 2205;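 active means plate Z-score above 3 for both tubulin-high and condensed-nucleus cell shares, with cell loss under 80%, at 10 µM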;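 further: anti alpha tubulin signal scored within the nucleus-defined area of each cell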
NPY-Y1 confirm = human NPY-Y1 potentiation or agonism, confirmation. activation, % at 3.6 µM. shares compounds with NPY1 pot ag. cell-based NPY-Y1 potentiator/agonist assay. AID 1546. 20% of 280 active; in the data active means activation above about 45%;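 further: cells challenged with NPY at its EC10 plus isoproterenol stimulus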
NPY-Y2 counter = potentiates or activates NPY-Y2, counter-screen for NPY-Y1 hits; shares compounds with NPY1 pot ag; HEK293-CNG cells, membrane-potential fluorescence (FLIPR), 1536-well; activation, % at 3.6 µM; 20% of 280 active; in the data active means activation above about 33%
NPY-Y1 agonist = counter-screen for NPY-Y1 potentiators: agonists of human NPY-Y1; shares compounds with NPY1 pot ag; HEK293 Y1-CNGC, membrane potential fluorescence, agonist mode; activation, % at 3.6 µM; 50% of 280 active;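 active means percent activation above the mean of DMSO-only control wells plus 3 SD of those wells, cut at about 18% in these data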;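 further: cells challenged with isoproterenol plus Ro 20-1724 with no NPY in test wells; Y1 agonism lowers isoproterenol-driven cAMP and reduces probe fluorescence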
NPY-Y2 ag = counter-screen for NPY-Y1 potentiators or agonists: agonists of NPY-Y2. HEK293 Y2-CNGC, membrane potential fluorescence, agonist mode. shares compounds with NPY1 pot ag. 67% of 280 active. activation, % at 3.6 µM;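 active means activation above the solvent-only control wells' mean plus 3 SD, cut at about 11% in these data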;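 further: agonism lowers cAMP so well fluorescence drops in active wells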
CNGC counter = counter-screen for NPY-Y1 potentiators or agonists: CNG channel inhibitors; shares compounds with NPY1 pot ag; HEK293-CNG parental, isoproterenol cAMP, membrane potential fluorescence; inhibition, % at 3.6 µM; 42% of 280 active; AID 1704;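 active means inhibition above the mean of stimulated solvent-only control wells plus 3 SD, cut at about 22% in these data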
Each line names hits and unclear results; the compound was inactive in the other large screens (follow-up assays come after a bar, where shown). Rows were chosen to be rich in hits. Some 2.6% of all compounds tested hit in one or more screens of this group.

O=c1[nH]c(/C=C/c2cccnc2)c([N+](=O)[O-])c(=O)[nH]1	none (no result: NPY-Y2 antag)
CCOc1ccc(C(=O)Nc2ccc(N3CCN(C)CC3)cc2)cc1Br	NPY1 pot ag 37 | NPY-Y1 confirm inactive | NPY-Y2 counter inactive | NPY-Y1 agonist 23 | NPY-Y2 ag 22 | CNGC counter 26
COc1ccc(/C=N/n2cnnc2)cc1Cn1nc(C)c([N+](=O)[O-])c1C	none (no result: NPY-Y2 antag)
CCCCOc1ccc2c(c1)C(=O)c1cc(O)ccc1-2	NPY1 pot ag 38 (no result: NPY-Y2 antag) | NPY-Y1 confirm 49 | NPY-Y2 counter 41 | NPY-Y1 agonist 40 | NPY-Y2 ag 39 | CNGC counter 33
O=C(CN1CCCCC1)Nc1ccc(Br)cc1[N+](=O)[O-]	none (no result: NPY-Y2 antag)
COCCN=c1scc(-c2cccs2)n1/N=C/c1ccc(O)c(O)c1O	NPY1 pot ag 54 | NPY-Y1 confirm inactive | NPY-Y2 counter inactive | NPY-Y1 agonist 29 | NPY-Y2 ag inactive | CNGC counter inactive
O=C(Nc1ccccc1)Nc1cc(OCC(F)(F)F)cc(OCC(F)(F)F)c1	NPY1 pot ag 46 (no result: b-catenin transl) | NPY-Y1 confirm inactive | NPY-Y2 counter inactive | NPY-Y1 agonist inactive | NPY-Y2 ag 25 | CNGC counter 25
CCCOC(=O)c1c(-c2ccc(C)cc2C)csc1NC(=O)C1C2CCC(O2)C1C(=O)O (centres undefined)	NPY1 pot ag 48 | NPY-Y1 confirm inactive | NPY-Y2 counter inactive | NPY-Y1 agonist 18 | NPY-Y2 ag 13 | CNGC counter inactive
O=C(Nc1ccc([N+](=O)[O-])cc1)C(=O)Nc1cccc(C(=O)O)c1	NPY1 pot ag 52 (no result: NPY-Y2 antag, NPY-Y1 antag, MT stabilize HCS) | NPY-Y1 confirm inactive | NPY-Y2 counter inactive | NPY-Y1 agonist 24 | NPY-Y2 ag inactive | CNGC counter 35
Cc1ccc(N2C(=S)NC3c4cc(Cl)ccc4OC2(C)C3C(=O)N(C)C)cc1 (centres undefined)	NPY1 pot ag 35 (no result: NPY-Y2 antag) | NPY-Y1 confirm 74 | NPY-Y2 counter 44 | NPY-Y1 agonist 51 | NPY-Y2 ag 47 | CNGC counter 51
O=C(Cn1c(=O)sc2ccccc21)OC(CCl)CCl	NPY1 pot ag 44 | NPY-Y1 confirm 78 | NPY-Y2 counter 49 | NPY-Y1 agonist 62 | NPY-Y2 ag 49 | CNGC counter 75
C/C=C/COC(=O)c1[nH]c2c(c1C)C(=O)CC(c1ccc(N(C)C)cc1)C2 (centres undefined)	none
Fc1cc(NC(=S)NCc2ccc(CNC(=S)Nc3ccc(Cl)c(F)c3)cc2)ccc1Cl	NPY1 pot ag 52 (no result: NPY-Y2 antag, NPY-Y1 antag, MT stabilize HCS) | NPY-Y1 confirm 71 | NPY-Y2 counter 51 | NPY-Y1 agonist 55 | NPY-Y2 ag 57 | CNGC counter 55
Cc1cccc(N2C(=S)NC3c4cc(Cl)ccc4OC2(C)C3C(=O)N(C)C)c1 (centres undefined)	NPY1 pot ag 42 (no result: NPY-Y2 antag) | NPY-Y1 confirm 59 | NPY-Y2 counter inactive | NPY-Y1 agonist 44 | NPY-Y2 ag 33 | CNGC counter 47
COC(=O)c1ccc(OC(=O)CCc2cc(OC)c(OC)c(OC)c2)cc1	none (no result: NPY-Y2 antag)
O=C(CCc1nnc(CCc2c[nH]c3ccccc23)o1)NC1CCC1	none (no result: NPY-Y2 antag, NPY-Y1 antag, MT stabilize HCS)
CCOC(=O)c1[nH]c2ccccc2c1NC(=O)c1ccc(Br)o1	none
COCC(=O)Nc1ccccc1Br	none (no result: b-catenin transl)
